The source made the active and inactive calls. No cut-off for these calls is given here. Where a SMILES comes first, the peptide text is derived from it. [ ]: non-standard residue; d: D form. 1Nal = N[C@@H](Cc1cccc2ccccc12)C(=O)O; 2Nal = N[C@@H](Cc1ccc2ccccc2c1)C(=O)O; NMeR = CN[C@@H](CCCNC(=N)N)C(=O)O; NMeF = CN[C@@H](Cc1ccccc1)C(=O)O; hArg = N=C(N)NCCCC[C@H](N)C(=O)O; β3hR = N=C(N)NCCC[C@H](N)CC(=O)O; Cha = N[C@@H](CC1CCCCC1)C(=O)O; Gly(cPr) = N[C@H](C(=O)O)C1CC1; β3hK = NCCCC[C@H](N)CC(=O)O; Orn = NCCC[C@H](N)C(=O)O
Legend:
[1] = (§1) Disruption of PP1 holoenzyme (unknown origin) interaction with protein inhibitor 2 assessed as increase in PP1 phosphatase activity by measuring increase in fluorescence using DiFMUP as substrate enzyme preincubated with I2 for ten mins followed by compound treatment for 20 mins followed by substrate addition by fluorescence based analysis; design: species or system Homo sapiens
[2] = species: Homo sapiens; assay: as §1, with “as substrate at 500 uM enzyme preincubated” for “as substrate enzyme preincubated”
[3] = tested on: HeLa; assay: Induction of calcium release in human HeLa cells and measured for 30 mins by fluorescent Ca2+-indicator dye Fluo-4 based fluorescence microscopy; type: functional, cell-based
Procedure, shortened: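 HeLa Kyoto cells in low-glucose DMEM, 10% FBS, seeded day before to ~80% confluency; loaded with 0.5 μM Fluo-4 in HEPES imaging buffer pH 7.4 (1.2 mM CaCl2) 30 min rt, washed; confocal imaging ex 488/em 516 nm, 2 min baseline, compound added, recorded 30 min; responder cells counted. Calcium-free variant: CaCl2 omitted, 250 μM EGTA.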

| Compound | EC50 [1] [µM] | other results |
| --- | --- | --- |
| CC(C)[C@H](NC(=O)[C@H](CCCNC(=N)N)NC(=O)[C@H](N)CCCCN)C(=O)N[C@@H](Cc1cnc[nH]1)C(=O)N[C@@H](Cc1ccccc1)C(N)=O | 2.6 | – |
| CC[C@H](C)[C@H](NC(=O)[C@@H](NC(=O)[C@H](CCC(=O)O)NC(=O)[C@H](C)NC(=O)[C@H](C)NC(=O)[C@H](CCC(=O)O)NC(=O)[C@H](Cc1ccc(C(=O)c2ccccc2)cc1)NC(=O)[C@H](Cc1ccccc1)NC(=O)[C@@H](NC(=O)[C@@H](NC(=O)[C@H](CCCNC(=N)N)NC(=O)[C@H](C)NC(=O)[C@H](CC(N)=O)NC(=O)[C@H](CCCCN)NC(=O)[C@H](CCCNC(=N)N)NC(=O)[C@H](CCCCN)NC(=O)[C@H](CCCNC(=N)N)NC(=O)[C@H](CCCCN)NC(=O)[C@@H]1CCCN1C(=O)[C@H](CCCNC(=N)N)NC(=O)[C@H](CCCCN)NC(=O)[C@H](CCCNC(=N)N)NC(=O)[C@H](CCCNC(=N)N)NC(C)=O)C(C)C)[C@H](C)O)[C@@H](C)CC)C(N)=O | 0.233 | – |
| CC(C)[C@@H](NC(=O)[C@@H](Cc1cnc[nH]1)NC(=O)[C@H](N)Cc1ccccc1)C(=O)N[C@H](CCCNC(=N)N)C(=O)O | – | Activity [2]: Active |
| CC(=O)N[C@@H](CCCNC(=N)N)C(=O)N[C@H](C(=O)N[C@H](C(=O)N[C@@H](Cc1ccccc1)C(N)=O)[C@@H](C)O)C(C)C (Ac-RVTF-NH2) | 85.7 | – |
| CC(=O)N[C@@H](CCCNC(=N)N)C(=O)N[C@H](C(=O)N[C@H](C(=O)N[C@@H](Cc1ccccc1)C(=O)O)[C@@H](C)O)C(C)C (Ac-RVTF-OH) | > 500 | – |
| CC(C)[C@H](NC(=O)[C@@H](NC(=O)[C@@H](N)Cc1ccccc1)[C@@H](C)O)C(=O)N[C@@H](CCCNC(=N)N)C(=O)O (H-FTVR-OH) | > 500 | – |
| CC(C)[C@H](NC(=O)[C@H](CCCNC(=N)N)NC(=O)[C@@H](N)CCCCN)C(=O)N[C@@H](Cc1cnc[nH]1)C(=O)N[C@@H](Cc1cccc2ccccc12)C(N)=O (H-KRVH[1Nal]-NH2) | 2.5 | – |
| CC(C)[C@H](NC(=O)[C@H](CCCNC(=N)N)NC(=O)[C@@H](N)CCCCN)C(=O)N[C@@H](Cc1c[nH]cn1)C(=O)N[C@@H](Cc1ccc2ccccc2c1)C(N)=O (H-KRVH[2Nal]-NH2) | 1.5 | – |
| CC(C)[C@H](NC(=O)[C@H](CCCNC(=N)N)NC(=O)[C@@H](N)CCCCN)C(=O)N[C@@H](Cc1cnc[nH]1)C(=O)N[C@@H](CC1CCCCC1)C(N)=O (H-KRVH[Cha]-NH2) | 52.5 | – |
| CC(C)[C@H](NC(=O)[C@H](CCCNC(=N)N)NC(=O)[C@@H](N)CCCCN)C(=O)N[C@@H](Cc1c[nH]cn1)C(=O)N(C)[C@@H](Cc1ccccc1)C(N)=O (H-KRVH[NMeF]-NH2) | 23.5 | – |
| N=C(N)NCCC[C@H](NC(=O)[C@@H](N)CCCCN)C(=O)N[C@H](C(=O)N[C@@H](Cc1c[nH]cn1)C(=O)N[C@@H](Cc1ccccc1)C(N)=O)C1CC1 (H-KR[Gly(cPr)]HF-NH2) | 2.1 | Activity [3]: Active |
| CC(C)[C@H](NC(=O)[C@@H](N)CCCCN)C(=O)N[C@H](C(=O)N[C@@H](Cc1ccccc1)C(=O)O)[C@@H](C)O (H-KVTF-OH) | > 500 | – |
| CC(C)[C@H](NC(=O)[C@H](CCCNC(=N)N)N(C)C(=O)[C@@H](N)CCCCN)C(=O)N[C@@H](Cc1cnc[nH]1)C(=O)N[C@@H](Cc1ccccc1)C(N)=O (H-K[NMeR]VHF-NH2) | 4.7 | Activity [3]: Active |
| CC(C)[C@H](NC(=O)[C@H](CCCCNC(=N)N)NC(=O)[C@@H](N)CCCCN)C(=O)N[C@@H](Cc1cnc[nH]1)C(=O)N[C@@H](Cc1ccccc1)C(N)=O (H-K[hArg]VHF-NH2) | 1.7 | Activity ([3]; DDE = dose-dependent effect): Dde |
| CC(C)[C@H](NC(=O)C[C@H](CCCNC(=N)N)NC(=O)[C@@H](N)CCCCN)C(=O)N[C@@H](Cc1c[nH]cn1)C(=O)N[C@@H](Cc1ccccc1)C(N)=O (H-K[β3hR]VHF-NH2) | 204 | – |
| CC[C@H](C)[C@H](NC(=O)[C@@H](N)CCCNC(=N)N)C(=O)N[C@H](C(=O)N[C@@H](Cc1ccccc1)C(=O)O)[C@@H](C)O (H-RITF-OH) | – | Activity [2]: Active |
| CC(C)C[C@H](NC(=O)[C@@H](N)CCCNC(=N)N)C(=O)N[C@H](C(=O)N[C@@H](Cc1ccccc1)C(=O)O)[C@@H](C)O (H-RLTF-OH) | – | Activity [2]: Active |
| CC(C)[C@H](NC(=O)[C@@H](N)CCCNC(=N)N)C(=O)N[C@@H](CC(=O)O)C(=O)N[C@@H](Cc1ccccc1)C(=O)O (H-RVDF-OH) | > 500 | – |
| CC(C)[C@H](NC(=O)[C@@H](N)CCCNC(=N)N)C(=O)N[C@@H](CCC(=O)O)C(=O)N[C@@H](Cc1ccccc1)C(=O)O (H-RVEF-OH) | – | Activity [2]: Active |
| CC(C)[C@H](NC(=O)[C@@H](N)CCCNC(=N)N)C(=O)N[C@@H](Cc1ccccc1)C(=O)N[C@@H](Cc1ccccc1)C(=O)O (H-RVFF-OH) | > 500 | – |
| CC(C)[C@H](NC(=O)[C@@H](N)CCCNC(=N)N)C(=O)NCC(=O)N[C@@H](Cc1ccccc1)C(=O)O (H-RVGF-OH) | – | Activity [2]: Active |
| CC(C)[C@H](NC(=O)[C@@H](N)CCCNC(=N)N)C(=O)N[C@@H](Cc1cnc[nH]1)C(=O)N[C@@H](Cc1ccccc1)C(=O)O (H-RVHF-OH) | 69.7 | – |
| CC(C)[C@H](NC(=O)[C@@H](N)CCCNC(=N)N)C(=O)N[C@@H](CCCCN)C(=O)N[C@@H](Cc1ccccc1)C(=O)O (H-RVKF-OH) | 249 | – |
| CC(C)[C@H](NC(=O)[C@@H](N)CCCNC(=N)N)C(=O)N[C@@H](CC(N)=O)C(=O)N[C@@H](Cc1ccccc1)C(=O)O (H-RVNF-OH) | 220 | – |
| CC(C)[C@H](NC(=O)[C@@H](N)CCCNC(=N)N)C(=O)N[C@@H](CCC(N)=O)C(=O)N[C@@H](Cc1ccccc1)C(=O)O (H-RVQF-OH) | 224 | – |

| Compound | EC50 [1] [µM] | other results |
| --- | --- | --- |
| CC(C)[C@H](NC(=O)[C@@H](N)CCCNC(=N)N)C(=O)N[C@@H](CO)C(=O)N[C@@H](Cc1ccccc1)C(=O)O (H-RVSF-OH) | > 500 | – |
| CC(C)[C@H](NC(=O)[C@@H](N)CCCNC(=N)N)C(=O)N[C@H](C(=O)N[C@@H](Cc1ccccc1)C(N)=O)[C@@H](C)O (H-RVTF-NH2) | 101 | – |
| CC(C)[C@H](NC(=O)[C@@H](N)CCCNC(=N)N)C(=O)N[C@H](C(=O)N[C@@H](Cc1ccccc1)C(=O)O)[C@@H](C)O (H-RVTF-OH) | 234 | – |
| CC(C)[C@H](NC(=O)[C@@H](N)CCCNC(=N)N)C(=O)N[C@H](C(=O)N[C@@H](Cc1c[nH]c2ccccc12)C(=O)O)[C@@H](C)O (H-RVTW-OH) | 256 | – |
| CC(C)[C@H](NC(=O)[C@@H](N)CCCNC(=N)N)C(=O)N[C@H](C(=O)N[C@@H](Cc1ccc(O)cc1)C(=O)O)[C@@H](C)O (H-RVTY-OH) | > 500 | – |
| CC(C)[C@H](NC(=O)[C@@H](N)CCCNC(=N)N)C(=O)N[C@H](C(=O)N[C@H](Cc1ccccc1)C(=O)O)[C@@H](C)O (H-RVT[dF]-OH) | > 500 | – |
| CC(C)[C@H](NC(=O)[C@@H](NC(=O)[C@@H](N)CCCNC(=N)N)C(C)C)C(=O)N[C@@H](Cc1ccccc1)C(=O)O (H-RVVF-OH) | – | Activity [2]: Active |
| CC(C)[C@H](NC(=O)[C@@H](N)CCCNC(=N)N)C(=O)N[C@@H](Cc1c[nH]c2ccccc12)C(=O)N[C@@H](Cc1ccccc1)C(=O)O (H-RVWF-OH) | 104 | – |
| CC(C)[C@H](NC(=O)[C@@H](N)CCCNC(=N)N)C(=O)N[C@@H](Cc1ccc(O)cc1)C(=O)N[C@@H](Cc1ccccc1)C(=O)O (H-RVYF-OH) | – | Activity [2]: Active |
| CC(C)[C@H](NC(=O)[C@@H](N)CCCNC(=N)N)C(=O)N[C@@H](C(=O)N[C@@H](Cc1ccccc1)C(=O)O)[C@H](C)O (H-RV[dT]F-OH) | > 500 | – |
| CC(C)[C@@H](NC(=O)[C@@H](N)CCCNC(=N)N)C(=O)N[C@H](C(=O)N[C@@H](Cc1ccccc1)C(=O)O)[C@@H](C)O (H-R[dV]TF-OH) | > 500 | – |
| CC(C)[C@H](NC(=O)[C@H](CCCNC(=N)N)NC(=O)[C@@H](N)CCCN)C(=O)N[C@@H](Cc1c[nH]cn1)C(=O)N[C@@H](Cc1ccccc1)C(N)=O (H-[Orn]RVHF-NH2) | 4.1 | Activity [3]: Active |
| CC(C)[C@@H](NC(=O)[C@H](NC(=O)[C@H](N)Cc1ccccc1)[C@H](C)O)C(=O)N[C@H](CCCNC(=N)N)C(=O)O (H-[dF][dT][dV][dR]-OH) | > 500 | – |
| CC(C)[C@H](NC(=O)[C@H](N)CCCNC(=N)N)C(=O)N[C@H](C(=O)N[C@@H](Cc1ccccc1)C(=O)O)[C@@H](C)O (H-[dR]VTF-OH) | > 500 | – |
| CC(C)[C@H](NC(=O)[C@H](N)CCCNC(=N)N)C(=O)N[C@H](C(=O)N[C@H](Cc1ccccc1)C(=O)O)[C@@H](C)O (H-[dR]VT[dF]-OH) | > 500 | – |
| CC(C)[C@@H](NC(=O)[C@H](N)CCCNC(=N)N)C(=O)N[C@@H](C(=O)N[C@@H](Cc1ccccc1)C(=O)O)[C@H](C)O (H-[dR][dV][dT]F-OH) | > 500 | – |
| CC(C)[C@H](NC(=O)[C@H](CCCNC(=N)N)NC(=O)[C@@H](N)CCCCNC(=N)N)C(=O)N[C@@H](Cc1cnc[nH]1)C(=O)N[C@@H](Cc1ccccc1)C(N)=O (H-[hArg]RVHF-NH2) | 6.6 | – |
| CC(C)[C@H](NC(=O)[C@H](CCCNC(=N)N)NC(=O)C[C@@H](N)CCCCN)C(=O)N[C@@H](Cc1c[nH]cn1)C(=O)N[C@@H](Cc1ccccc1)C(N)=O (H-[β3hK]RVHF-NH2) | 9.8 | – |
| CC(C)[C@H](NC(=O)[C@H](CCCNC(=N)N)NC(=O)C[C@@H](N)CCCNC(=N)N)C(=O)N[C@@H](Cc1cnc[nH]1)C(=O)N[C@@H](Cc1ccccc1)C(N)=O (H-[β3hR]RVHF-NH2) | 3.2 | Activity [3]: Active |
| Ac-KRVHF-NH2 | 1.7 | – |
| Ac-KRVHF-OH | 3.2 | – |
| H-KHVHF-NH2 | 24.6 | – |
| H-KRVHF-OH | 1.5 | – |
| H-RRVHF-OH | 2.7 | – |

— ChEMBL document CHEMBL5120861, “Short peptide pharmacophores developed from protein phosphatase-1 disrupting peptides (PDPs)” (Bioorg Med Chem, 2022)
